In ChEMBL document CHEMBL1138477, “8-(4-Methoxyphenyl)pyrazolo[1,5-a]-1,3,5-triazines: selective and centrally active corticotropin-releasing factor receptor-1 (CRF1) antagonists” (J Med Chem, 2009):

What was measured:
[1] = Binding affinity to N-type calcium channel
[2] = test system: Canis familiaris; experiment: Ex vivo displacement of [125I]Tyr0-ovine CRF from CRF1 receptor in dog at 5 mg/kg, po measured in plasma after 10 hrs; type: functional; settings: Canis lupus familiaris
Summary of the method: (§1)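 Beagle dogs given 5 mg/kg po (free base), in Labrafil or Tween-80/0.5% methylcellulose 1:99; plasma drawn 2 and 10 h postdose, diluted 10-fold in binding buffer, and tested for inhibition of 125I-Tyr0-ovine-CRF binding to rat receptors; mean ± SD, n = 3.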

[3] = molecular target: T1, Alpha-1A adrenergic receptor (Homo sapiens, UniProt P35348); experiment: Binding affinity to adrenergic Alpha-1A receptor
T1 sequence (P35348 whole entry): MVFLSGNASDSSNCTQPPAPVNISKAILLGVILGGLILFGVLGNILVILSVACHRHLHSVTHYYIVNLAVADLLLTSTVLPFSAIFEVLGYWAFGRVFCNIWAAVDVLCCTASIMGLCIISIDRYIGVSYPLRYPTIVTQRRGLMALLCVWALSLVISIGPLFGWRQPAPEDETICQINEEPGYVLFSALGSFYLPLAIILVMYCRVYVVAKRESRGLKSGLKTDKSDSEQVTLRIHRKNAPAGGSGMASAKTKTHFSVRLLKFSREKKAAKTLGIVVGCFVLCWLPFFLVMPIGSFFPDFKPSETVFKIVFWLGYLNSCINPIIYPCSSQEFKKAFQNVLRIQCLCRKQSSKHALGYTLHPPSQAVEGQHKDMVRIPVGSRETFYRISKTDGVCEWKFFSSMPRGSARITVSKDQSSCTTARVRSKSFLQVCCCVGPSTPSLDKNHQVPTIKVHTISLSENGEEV

[4] = molecular target: T2, Alpha-2B adrenergic receptor (Homo sapiens, UniProt P18089); experiment: Binding affinity to adrenergic alpha2b receptor
T2 sequence (P18089 whole entry): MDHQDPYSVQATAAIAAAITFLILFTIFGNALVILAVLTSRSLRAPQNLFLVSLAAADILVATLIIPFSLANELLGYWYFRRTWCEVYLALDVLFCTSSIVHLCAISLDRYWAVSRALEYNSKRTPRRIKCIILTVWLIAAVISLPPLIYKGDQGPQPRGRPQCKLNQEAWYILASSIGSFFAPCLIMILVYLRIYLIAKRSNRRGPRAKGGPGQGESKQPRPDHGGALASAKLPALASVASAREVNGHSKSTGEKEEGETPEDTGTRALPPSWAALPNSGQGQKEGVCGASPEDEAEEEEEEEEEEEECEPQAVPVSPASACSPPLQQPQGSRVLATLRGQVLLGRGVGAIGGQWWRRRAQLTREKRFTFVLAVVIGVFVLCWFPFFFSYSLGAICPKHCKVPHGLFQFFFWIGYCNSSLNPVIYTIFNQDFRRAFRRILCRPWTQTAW

[5] = molecular target: T3, Alpha-1B adrenergic receptor (Homo sapiens, UniProt P35368); experiment: Binding affinity to adrenergic alpha-1b receptor
T3 sequence (P35368 whole entry): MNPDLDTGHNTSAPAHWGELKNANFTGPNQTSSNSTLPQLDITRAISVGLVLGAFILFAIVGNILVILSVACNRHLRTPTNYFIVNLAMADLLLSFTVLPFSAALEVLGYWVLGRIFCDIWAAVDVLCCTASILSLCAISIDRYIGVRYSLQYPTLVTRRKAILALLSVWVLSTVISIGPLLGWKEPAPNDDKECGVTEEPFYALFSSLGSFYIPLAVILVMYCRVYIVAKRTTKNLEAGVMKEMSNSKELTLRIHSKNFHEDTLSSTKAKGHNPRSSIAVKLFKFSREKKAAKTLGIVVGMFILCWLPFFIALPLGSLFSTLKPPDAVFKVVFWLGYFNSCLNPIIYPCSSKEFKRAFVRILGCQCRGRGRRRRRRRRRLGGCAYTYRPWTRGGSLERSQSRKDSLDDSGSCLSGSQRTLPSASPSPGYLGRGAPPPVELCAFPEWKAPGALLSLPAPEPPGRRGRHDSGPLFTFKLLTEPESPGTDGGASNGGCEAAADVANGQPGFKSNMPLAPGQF

[6] = molecular target: D(2) dopamine receptor (Homo sapiens, UniProt P14416); experiment: Binding affinity to dopamine D2 receptor
[7] = molecular target: D(1A) dopamine receptor (Homo sapiens, UniProt P21728); experiment: Binding affinity to dopamine D1 receptor
[8] = molecular target: T4, Corticotropin-releasing factor receptor 1 (Rattus norvegicus, UniProt P35353); experiment: Displacement of [125I]Tyr0-ovine CRF from CRF1 receptor in rat cortical membrane by gamma counting; type: cell membranes
T4 sequence (P35353 whole entry): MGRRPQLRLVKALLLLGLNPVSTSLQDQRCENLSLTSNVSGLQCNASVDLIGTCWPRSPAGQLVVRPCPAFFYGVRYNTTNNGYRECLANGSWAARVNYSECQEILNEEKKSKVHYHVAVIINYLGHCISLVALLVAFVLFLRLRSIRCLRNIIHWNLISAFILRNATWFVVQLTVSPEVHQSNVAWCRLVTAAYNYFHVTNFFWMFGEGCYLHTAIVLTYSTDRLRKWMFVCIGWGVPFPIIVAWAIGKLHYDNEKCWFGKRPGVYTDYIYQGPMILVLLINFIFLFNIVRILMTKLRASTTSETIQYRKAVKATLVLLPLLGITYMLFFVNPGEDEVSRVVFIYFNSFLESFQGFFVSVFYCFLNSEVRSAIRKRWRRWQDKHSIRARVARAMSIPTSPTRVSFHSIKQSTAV
Summary of the method: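 Inhibition of 125I-Tyr0-ovine-CRF binding to rat cortical membranes measured across dilutions of test drug; IC50 derived by iterative curve fitting.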

[9] = test system: Canis familiaris; experiment: Ex vivo displacement of [125I]Tyr0-ovine CRF from CRF1 receptor in dog at 5 mg/kg, po measured in plasma after 2 hrs; type: functional; settings: Canis lupus familiaris; summary of the method: as §1
[10] = Oral bioavailability in Beagle dog at 5 mg/kg; type: ADME, organism-based, Canis lupus familiaris; settings: in vivo
Summary of the method: (§2)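 Male beagle dogs (8.0-11.0 kg) dosed iv or po (5 mg/kg oral suspension in 0.5% methylcellulose with 1% Tween-80); plasma sampled 0.25-24 h; liquid-liquid extraction with hexane/ether, LC/MS/MS, quantitation limit 1 ng/mL (2.42 nM); noncompartmental parameters as free base.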

[11] = Tmax in Beagle dog at 5 mg/kg, po; type: ADME, organism-based, Canis lupus familiaris; parameters: dose 5 mg/kg, route oral; settings: in vivo; summary of the method: as §2
[12] = Cmax in Beagle dog at 5 mg/kg, po; type: ADME, organism-based, Canis lupus familiaris; parameters: dose 5 mg/kg, route oral; settings: in vivo; summary of the method: as §2
[13] = Volume of distribution at steady state in Beagle dog at 5 mg/kg, iv; type: ADME, organism-based, Canis lupus familiaris; parameters: dose 5 mg/kg, route intravenous; settings: in vivo, read-out: Vdss
Summary of the method: (§3)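 Male beagle dogs (8.0-11.0 kg) dosed intravenously. Plasma sampled at 0.25, 0.5, 1, 2, 4, 6, 8, 12 and 24 h after dosing. Liquid–liquid extraction in hexane/ether, then LC/MS/MS assay (quantitation limit 1 ng/mL). Concentrations expressed as free base. Parameters obtained by noncompartmental analysis as for rat. Mean ± SD.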

[14] = Clearance in Beagle dog at 5 mg/kg, iv; type: ADME, organism-based, Canis lupus familiaris; parameters: dose 5 mg/kg, route intravenous; settings: in vivo; summary of the method: as §2
[15] = Elimination half life in Beagle dog at 5 mg/kg, iv; type: ADME, organism-based, Canis lupus familiaris; parameters: dose 5 mg/kg, route intravenous; settings: in vivo, read-out: beta t1/2 (converted); summary of the method: as §2
[16] = test system: Canis familiaris; experiment: Hepatic blood flow in iv dosed Beagle dog; type: ADME, organism-based, Canis lupus familiaris, Liver; settings: in vivo
[17] = Volume of distribution at steady state in Beagle dog at 1 mg/kg, iv; type: ADME, organism-based, Canis lupus familiaris; parameters: dose 1 mg/kg, route intravenous; settings: in vivo, read-out: Vdss; summary of the method: as §3

Sequence of D(2) dopamine receptor (P14416 whole entry): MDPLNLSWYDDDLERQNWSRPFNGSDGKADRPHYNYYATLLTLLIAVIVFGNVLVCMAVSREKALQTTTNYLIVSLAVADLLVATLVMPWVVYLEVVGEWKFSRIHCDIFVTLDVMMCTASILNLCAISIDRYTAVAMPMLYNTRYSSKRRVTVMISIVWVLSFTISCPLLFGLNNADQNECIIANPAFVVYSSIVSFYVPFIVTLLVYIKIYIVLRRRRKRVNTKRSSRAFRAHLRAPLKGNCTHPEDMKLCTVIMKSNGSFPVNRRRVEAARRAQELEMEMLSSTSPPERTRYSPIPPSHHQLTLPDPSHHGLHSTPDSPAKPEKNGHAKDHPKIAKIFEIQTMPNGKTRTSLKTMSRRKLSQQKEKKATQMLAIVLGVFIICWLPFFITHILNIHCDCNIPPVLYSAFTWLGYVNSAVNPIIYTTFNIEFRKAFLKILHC
Sequence of D(1A) dopamine receptor (P21728 whole entry): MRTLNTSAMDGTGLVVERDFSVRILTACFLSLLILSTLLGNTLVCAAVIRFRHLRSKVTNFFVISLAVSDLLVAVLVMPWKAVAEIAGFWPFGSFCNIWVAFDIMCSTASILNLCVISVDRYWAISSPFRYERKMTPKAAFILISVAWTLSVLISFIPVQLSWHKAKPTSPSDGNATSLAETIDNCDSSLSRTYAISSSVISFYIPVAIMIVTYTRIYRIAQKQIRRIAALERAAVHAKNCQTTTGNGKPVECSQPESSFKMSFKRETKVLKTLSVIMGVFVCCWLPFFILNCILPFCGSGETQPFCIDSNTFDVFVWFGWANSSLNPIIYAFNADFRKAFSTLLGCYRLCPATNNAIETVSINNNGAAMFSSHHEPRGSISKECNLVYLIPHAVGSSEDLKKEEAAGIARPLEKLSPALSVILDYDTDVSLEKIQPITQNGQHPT

| Compound | IC50 [1] | inhibition in vivo at 5 mg/kg [2] | IC50 [3] | IC50 [4] | IC50 [5] | IC50 [6] | IC50 [7] | IC50 [8] | inhibition in vivo at 5 mg/kg [9] | bioavailability [10] | Tmax [11] | Cmax [12] | Vd [13] | clearance [14] | half-life [15] | QH [16] | Vd [17] |
| --- | --- | --- | --- | --- | --- | --- | --- | --- | --- | --- | --- | --- | --- | --- | --- | --- | --- |
| CCC(CC)Nc1nc(C)nc2c(-c3cc(F)c(OC)cc3Cl)c(C)nn12 | > 1000 nM | 66% | > 1000 nM | > 1000 nM | > 1000 nM | > 1000 nM | > 1000 nM | 1 nM | 97% | – | – | – | – | – | – | – | – |
| COCCN(CCOC)c1nc(C)nc2c(-c3ccc(OC)cc3C)c(C)nn12 | > 1000 nM | 37% | > 1000 nM | > 1000 nM | > 1000 nM | > 1000 nM | > 1000 nM | 4.2 nM | 75% | 34% | 0.5 h | 2380 nM | 18.4 L/kg | 20 mL/min/kg | 27.3 h | 31 mL/min/kg | – |
| CC[C@@H](C)Nc1nc(C)nc2c(-c3c(C)cc(OC)cc3OC)c(C)nn12 | > 1000 nM | 83% | > 1000 nM | > 1000 nM | > 1000 nM | > 1000 nM | > 1000 nM | 4.4 nM | 72% | – | – | – | – | – | – | 31 mL/min/kg | 14.8 L/kg |
| COCCN(CCOC)c1nc(C)nc2c(-c3cc(C)c(OC)cc3C)c(C)nn12 | > 1000 nM | 44% | > 1000 nM | > 1000 nM | > 1000 nM | > 1000 nM | > 1000 nM | 1.98 nM | 84% | 48% | 0.8 h | 1220 nM | 23.7 L/kg | 11 mL/min/kg | 40.2 h | 31 mL/min/kg | – |
